Sampled rows, rich in hits. Any-hit rate of the full collection: about 3.5%.
MrgX1 PAM = positive allosteric modulators of MrgX1, primary screen, HEK293 cells, Fluo-4 calcium flux. Mas-related G-protein coupled receptor member X1 (Homo sapiens), Q96LB2. 310,000 compounds, 0.63% hits. FDSS; stronger effect = higher value. B-score at 10 µM;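 active means plate-corrected calcium response at least 3 library SD above typical, normal starting fluorescence, not activating the receptor alone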;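 further: compound read alongside a low EC10 to EC30 dose of BAM8-22 agonist; peak minus trough fluorescence over baseline measured at the second addition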
Target sequence (Q96LB2 whole entry, looked up): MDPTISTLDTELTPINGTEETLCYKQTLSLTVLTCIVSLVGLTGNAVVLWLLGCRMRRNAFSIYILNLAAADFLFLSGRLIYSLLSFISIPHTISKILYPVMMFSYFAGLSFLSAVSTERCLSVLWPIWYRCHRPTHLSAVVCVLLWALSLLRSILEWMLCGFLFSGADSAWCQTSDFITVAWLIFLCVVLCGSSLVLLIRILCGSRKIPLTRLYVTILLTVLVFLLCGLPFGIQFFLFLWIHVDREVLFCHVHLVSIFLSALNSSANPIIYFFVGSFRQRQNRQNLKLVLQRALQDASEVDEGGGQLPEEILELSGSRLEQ
RGS4 block = RGS4 inhibitors, primary screen, cell-based, HEK293 M3R inducible RGS4, calcium flux. 310,000 compounds, 0.45% hits. B-score at 10 µM. Fluo-4 calcium flux; stronger effect = higher value; triggered by carbachol at its EC20. AID 463165, 2010;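 active means B-score, a plate-corrected calcium signal, over three deviations above library mean, with baseline fluorescence within five deviations of library mean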;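 further: RGS4 expression induced by doxycycline in cells with stable M3 receptor; B-score is computed from the integrated fluorescence ratio over baseline after carbachol; higher B-score means a larger calcium signal and so more RGS4 inhibition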
Target sequence (P49798 whole entry, looked up): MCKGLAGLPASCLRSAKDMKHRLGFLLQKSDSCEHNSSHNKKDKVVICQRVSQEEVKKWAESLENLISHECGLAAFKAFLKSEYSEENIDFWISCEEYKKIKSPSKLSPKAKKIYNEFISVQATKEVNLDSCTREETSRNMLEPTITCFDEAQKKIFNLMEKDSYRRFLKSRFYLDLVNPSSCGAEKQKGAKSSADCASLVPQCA
MrgX1 antag = antagonists of human MrgX1 receptor, primary screen, HEK293 cells, Fluo-4 calcium flux. Mas-related G-protein coupled receptor member X1 (Homo sapiens), Q96LB2. BAM8-22 antagonism; stronger effect = lower value. B-score at 10 µM. 310,000 compounds, 1.3% hits;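 active means calcium-response B-score plate-corrected more than 3 library SD below zero, starting fluorescence within 5 deviations, no agonist response on first addition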;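 further: peak minus trough fluorescence over baseline after final BAM8-22 challenge near maximal dose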
MrgX1 agonist = agonists of human MrgX1 receptor, primary screen, HEK293 cells, Fluo-4 calcium flux; 310,000 compounds, 0.44% hits; AID 588627, 2011; Fluo-4 calcium fluorescence, agonist mode; stronger effect = higher value; B-score at 10 µM;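 active means calcium response B-score plate-corrected fluorescence ratio at least 3 library SD, with starting fluorescence B-score inside 5 SD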
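Material: MrgX1-expressing HEK293 cells / Dosing: compound as first of three additions / Incubation: overnight seeding, then 1 h dark dye loading / Signal: Fluo-4 NW calcium fluorescence / Evaluation: B-scored fluorescence response ratio / Benchmarks: positive and negative control wells on each plate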
RGS4 pot = RGS4 potentiators or activators, primary screen, cell-based, HEK293 M3R inducible RGS4, calcium flux | carbachol calcium flux Fluo4; stronger effect = lower value | B-score at 10 µM | 310,000 compounds, 0.92% hits | AID 463111, 2010;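 active means B-score of the integrated calcium signal more than 4 SD below the library mean, with starting fluorescence not abnormally high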;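 further: negative B-score means reduced calcium response which marks RGS4 activation or potentiation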
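Also added: carbachol at ECmax as muscarinic agonist stimulus; Assay system: HEK293 cells with stable M3R and inducible RGS4; Timing: overnight RGS4 induction, 30 min dye load 37 °C, 20 min compound RT; Measured by: Fluo4-AM (2 µM) calcium-flux fluorescence, kinetic read.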
Active calls of the source: *; i = inactive; . = no result shown.

SMILES	MrgX1 PAM	RGS4 block	MrgX1 antag	MrgX1 agonist	RGS4 pot
COC(=O)c1ccc(N)c(N=CC2=C(O)CC(C)(C)CC2=O)c1	i	i	i	27*	i
Cc1ccc(-c2csc(NC(=O)C3=NN(c4ccccc4)C(=O)CC3)n2)cc1	i	i	-4.8*	i	i
CC(=O)Nc1cccc(NC(=O)CSc2ncc(-c3ccc(Cl)cc3)n2Cc2ccco2)c1	i	i	i	i	-8.6*
CCOc1ccc(S(=O)(=O)N2CCC(C(=O)N3CCN(c4ccccc4F)CC3)CC2)cc1C	i	i	i	i	-7.2*
Cc1c(NC(=O)Nc2ccc(Cl)cc2)c(=O)n(-c2ccccc2)n1C	i	i	-5.9*	i	i
Oc1oc(-c2ccccc2)nc1C=Nc1cccc2ccccc12	i	i	i	i	-7.2*
COC(=O)c1cc(S(=O)(=O)N(C)Cc2ccco2)c[nH]1	i	i	i	i	i
CCc1ccc2oc(-c3ccc(OC)cc3)cc(=Nc3c(C)n(C)n(-c4ccccc4)c3=O)c2c1	i	i	i	i	-7.4*
CCCc1nc(SCC(=O)N2CCC(Cc3ccccc3)CC2)c2c(=O)n(C)c(=O)n(C)c2n1	i	i	i	i	-7.3*
O=C(CSCc1ccccc1)N/N=C/c1ccccc1OCc1ccccc1	i	i	-5.4*	i	i
COc1cccc(OCCOc2ccccc2[N+](=O)[O-])c1	i	i	i	i	i
CCN(CC)S(=O)(=O)c1cccc(C(=O)NC(C(=O)Nc2nnc(C)s2)C(C)C)c1 (configuration not stated)	i	i	i	i	i
Cc1[nH]c(C)c(S(=O)(=O)NCC(C)c2ccccc2)c1C(=O)N1CCCCC1 (configuration not stated)	i	i	i	i	i
O=C1CCCN1CCCNCC(O)c1ccccc1 (configuration not stated)	i	i	i	i	i
O=C(NCCCO)c1ccc2[nH]c3c(c2c1)CCCC3	i	i	i	i	i
CC1=CC2=NC(=O)/C(=C\c3cc(C)n(-c4ccccc4F)c3C)C(=N)N2O1	i	i	i	i	i
CCCCCCc1nc2ccccc2c(=O)n1N	9.1*	i	i	i	i
COC(=O)c1ccc(NC(=O)Cn2nnc(-c3cccs3)n2)cc1	i	i	i	i	i
Cc1cccc(-n2c(CNC(=O)c3ccc(S(=O)(=O)N(C)C)cc3)nnc2SCC(=O)Nc2ccc(F)cc2)c1	i	i	i	i	-8.1*
N#Cc1ccsc1NC(=O)c1ccc(Cl)c([N+](=O)[O-])c1	i	i	-4.9*	i	i
COc1ccccc1C(=O)COC(=O)CN1C(=O)C2CC=CCC2C1=O (configuration not stated)	i	i	i	i	i
Cc1ccccc1N=C(NOCc1ccc(Cl)cc1Cl)c1nonc1N	i	i	i	i	-7.3*
Cc1nn(Cc2ccccc2)c(Cl)c1/C=C/C(=O)OC(C)C(=O)N1CCCC1 (configuration not stated)	i	i	-5.9*	i	i
O=C(Nc1ccccc1O)c1ccccc1O	i	i	-5.8*	i	i
O=C1CC(=Nc2ccccc2)NN1c1ccccc1	7.4*	i	i	i	i
SMILES	MrgX1 PAM	RGS4 block	MrgX1 antag	MrgX1 agonist	RGS4 pot
COc1ccc(C(=O)CC(=O)C(=O)Nc2ccc(Cl)cc2)cc1	i	i	i	i	i
Cc1ccc(N=C2NC(=O)/C(=C/c3cn(C)c4ccccc34)S2)cc1C	i	.	-4.8*	i	.
CC1CC(C)CN(CCCNC(=O)c2cc3c(=O)[nH]c4ccccc4c3n2C)C1 (configuration not stated)	i	i	i	i	i
CCOC(=O)c1cnc(Nc2nc3ccccc3o2)nc1CSc1ncccn1	i	i	-5.6*	i	i
CC(CN1CCOCC1)OC(=O)C(C)(c1ccccc1)c1ccccc1 (configuration not stated)	i	i	i	i	i
CC12CCC(C(=O)N/N=C/c3ccc(O)cc3O)(OC1=O)C2(C)C (configuration not stated)	i	i	i	i	i
COc1cccc(/C=C(/C(=O)OCC(=O)NCC2CCCO2)c2ccccc2)c1 (configuration not stated)	i	i	i	i	i
O=C(NC(=S)Nc1ccccc1O)c1ccc(Cl)cc1Cl	i	i	i	i	i
Cc1cc(NC(=O)CCS(=O)(=O)c2nc(-c3ccccc3)cc(C(F)(F)F)n2)no1	i	.	i	i	.
CCOC(=O)c1ccc(Oc2nc(N(C)C)nc(N3CCOCC3)n2)cc1	i	i	i	i	i
O=C(NCc1cccc(Cl)c1)c1ccc2c(c1)OCO2	i	i	i	i	i
C=CCc1ccccc1OCC(=O)NNC(=S)NCc1ccccc1	i	i	i	i	-7*
CCOC(=O)c1ccc(Nc2ncccc2[N+](=O)[O-])cc1	i	i	-5.8*	i	i
C=CCN1C(=O)c2ccc(C(=O)NCCOc3ccccc3F)cc2C1=O	i	i	i	i	i
C=CCN(CC=C)C(=S)NC(=O)/C=C/c1ccc(OC)cc1	8.9*	i	i	i	i
Cc1cc(C)c2[nH]c(C(=O)N3CCC(n4nccc4NC(=O)C4CC4)CC3)c(C)c2c1	i	i	i	i	i
CC(C)c1ccc(/C=C/C(=O)Nc2ccc(CN3CCOCC3)cc2)cc1	i	i	i	i	-8.2*
CC(=O)CCc1oc2ccc([N+](=O)[O-])cc2c1-c1ccc(C)o1	i	i	i	i	i
CCCN(Cc1ccc(N(CC)CC)cc1)CC1CC1	i	i	i	i	-7.1*
COc1ccc(/C=N/Nc2snc(SC)c2C#N)cc1OC	i	i	i	i	i
Cc1sc(NC(=O)C2CCCCC2C(=O)O)c(C(N)=O)c1-c1ccc(C(C)C)cc1 (configuration not stated)	i	i	i	54*	i
Cc1cc(C)cc(OCC(=O)Nc2cccc(-c3nnc(-c4ccco4)o3)c2)c1	i	i	i	i	-7.6*

Bioassay records deposited in PubChem BioAssay by Johns Hopkins Ion Channel Center.
